Reference: ChEMBL document CHEMBL1759852, “A comparative study of proapoptotic potential of cyano analogues of boswellic acid and 11-keto-boswellic acid” (Eur J Med Chem, 2011)
Active and inactive are the calls of the source. The rule behind the calls is not given here.

Legend:
[1] = test system: HeLa; experiment: Cytotoxicity against human HeLa cells after 48 hrs by MTT assay; format: functional, cell-based
How it was run: (§1)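 HL-60 (2 × 10^4/200 μl) or HeLa (1 × 10^4/200 μl) in RPMI-1640/MEM, 10% FCS, 37 °C, 5% CO2; treated 0.1–50 μM for 48 h, DMSO vehicle <0.2%. MTT added final 3 h; formazan dissolved in DMSO, OD 570 nm (reference 620 nm). IC50 as 50% viability versus untreated control; three experiments, CV <10%.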

[2] = test system: HL-60; experiment: Cytotoxicity against human HL60 cells after 48 hrs by MTT assay; format: functional, cell-based; conditions: HL-60, 48 h; how it was run: as §1
[3] = test system: HL-60; experiment: Induction of apoptosis in human HL60 cells assessed as early apoptotic cells at 2 uM after 6 hrs using Annexin-V-FITC/propidium iodide staining by flow cytometry (reference value: 6%); format: functional
How it was run: (§2)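 HL-60 cells (1 × 10^6/ml) treated 6 h at varied concentrations; camptothecin 4 μM 6 h positive control. AnnexinV-FITC and propidium iodide staining per kit; FL-1 versus FL-2 flow cytometry with quadrant statistics for apoptotic and necrotic populations; representative of three experiments.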

[4] = test system: HL-60; experiment: Induction of apoptosis in human HL60 cells assessed as late apoptotic cells at 0.3 uM after 6 hrs using Annexin-V-FITC/propidium iodide staining by flow cytometry (reference value: 1%); format: functional; how it was run: as §2
[5] = test system: HL-60; experiment: Cell cycle arrest in human HL60 cells assessed as accumulation at sub-G1 phase at 4 uM after 18 hrs by flow cytometry relative to control; format: functional
How it was run: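 HL-60 cells at 1 × 10^6/ml exposed 18 h; camptothecin 4 μM for 6 h as positive control. Cells pelleted 160 × g 5 min, PBS-washed, fixed in cold 70% alcohol overnight at −20 °C, RNase (400 μg/ml) digested, PI-stained; flow cytometry, hypo-diploid (<2n DNA) sub-G0/G1 fraction scored as apoptotic.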

[6] = test system: HL-60; experiment: Induction of apoptosis in human HL60 cells assessed as early apoptotic cells at 0.3 uM after 6 hrs using Annexin-V-FITC/propidium iodide staining by flow cytometry (reference value: 6%); format: functional; how it was run: as §2
[7] = test system: HL-60; experiment: Induction of apoptosis in human HL60 cells assessed as smoothening of cell surface and blebbing of plasma membrane at 0.5 uM after 9 hrs by scanning electron microscopy; format: functional, cell-based
How it was run: (§3)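 HL-60 seeded 2 × 10^5/ml in medium with 10% FCS, treated at 0.5 and 2 μM (DMSO stock; vehicle-only controls) for 9 h at 37 °C. Fixed 2.5% glutaraldehyde in 0.1 M phosphate pH 7.2 at 4 °C 1 h, post-fixed 1% OsO4 1 h, acetone-dehydrated, critical-point dried, gold-coated; surface ultrastructure by scanning electron microscopy.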

[8] = test system: HL-60; experiment: Induction of apoptosis in human HL60 cells assessed as early apoptotic cells at 4 uM after 6 hrs using Annexin-V-FITC/propidium iodide staining by flow cytometry (reference value: 6%); format: functional; how it was run: as §2
[9] = test system: HL-60; experiment: Induction of apoptosis in human HL60 cells assessed as increase in scattered apoptotic bodies formation at 0.5 uM after 9 hrs using Hoechst 33258 staining by fluorescence microscopy; format: functional, cell-based
How it was run: (§4)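 HL-60 cells (2 × 10^6/3 ml) treated 9 h, washed twice in PBS, fixed and stained with Hoechst 33258; nuclear morphology and apoptotic bodies examined by inverted fluorescence microscopy.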

[10] = test system: HL-60; experiment: Induction of apoptosis in human HL60 cells assessed as cell shrinkage and apoptotic body formation at 0.5 uM after 9 hrs by scanning electron microscopy; format: functional, cell-based; how it was run: as §3
[11] = test system: HL-60; experiment: Induction of apoptosis in human HL60 cells assessed as nuclear condensation and blebbing at 0.5 to 2 uM after 9 hrs Hoechst 33258 staining by fluorescence microscopy; format: functional, cell-based; how it was run: as §4
[12] = test system: HL-60; experiment: Induction of apoptosis in human HL60 cells assessed as late apoptotic cells at 4 uM after 6 hrs using Annexin-V-FITC/propidium iodide staining by flow cytometry (reference value: 1%); format: functional; how it was run: as §2
[13] = test system: HL-60; experiment: Induction of apoptosis in human HL60 cells assessed as late apoptotic cells at 2 uM after 6 hrs using Annexin-V-FITC/propidium iodide staining by flow cytometry (reference value: 1%); format: functional; how it was run: as §2
[14] = test system: HL-60; experiment: Induction of apoptosis in human HL60 cells assessed as early apoptotic cells at 1 uM after 6 hrs using Annexin-V-FITC/propidium iodide staining by flow cytometry (reference value: 6%); format: functional; how it was run: as §2
[15] = test system: HL-60; experiment: Induction of apoptosis in human HL60 cells assessed as loss of cell cytoplasmic volume at 2 uM after 9 hrs by scanning electron microscopy; format: functional, cell-based; how it was run: as §3
[16] = test system: HL-60; experiment: Induction of apoptosis in human HL60 cells assessed as apoptotic cells at 2 uM after 9 hrs by scanning electron microscopy; format: functional, cell-based; how it was run: as §3
[17] = test system: HL-60; experiment: Induction of apoptosis in human HL60 cells assessed as late apoptotic cells at 1 uM after 6 hrs using Annexin-V-FITC/propidium iodide staining by flow cytometry (reference value: 1%); format: functional; how it was run: as §2
[18] = test system: HL-60; experiment: Induction of apoptosis in human HL60 cells assessed as induction of morphological changes after 9 hrs by scanning electron microscopy; format: functional, cell-based; how it was run: as §3
[19] = test system: HL-60; experiment: Induction of apoptosis in human HL60 cells assessed as DNA ladder formation at 1 uM after 9 hrs by agarose gel electrophoresis; format: functional, cell-based
How it was run: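 HL-60 cells (2 × 10^6) treated 9 h; untreated negative control, camptothecin 4 μM positive control. Cells washed in PBS with 10 mM EDTA, lysed, genomic DNA extracted, precipitated, washed in 80% alcohol, dissolved in TE; run on 1.6% agarose at 50 V, ethidium bromide stained for laddering.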

| Compound | IC50 [1] [µM] | IC50 [2] [µM] | further results |
| --- | --- | --- | --- |
| CCCCOC(=O)[C@]1(C)[C@@H]2CC[C@]3(C)[C@H](CC=C4[C@@H]5[C@@H](C)[C@H](C)CC[C@]5(C)CC[C@]43C)[C@@]2(C)CC[C@H]1OC(C)=O | > 50 | 28 | – |
| CCCCOC(=O)[C@@]1(C)C(=O)C(C#N)=C[C@]2(C)[C@H]3CC=C4[C@@H]5[C@@H](C)[C@H](C)CC[C@]5(C)CC[C@@]4(C)[C@]3(C)CC[C@@H]12 | 7.9 | 0.42 | Activity [3]: 11%; Activity [4]: 2%; Activity [5]: 76%; Activity [6]: 9%; Activity [7]: Active; Activity [8]: 12%; Activity [9]: Active; Activity [10]: Active; Activity [11]: Active; Activity [12]: 1%; Activity [13]: 2%; Activity [14]: 10%; Activity [15]: Active; Activity [16]: Active; Activity [17]: 1% |
| CCCCOC(=O)[C@]1(C)[C@@H]2CC[C@]3(C)[C@H](CC=C4[C@@H]5[C@@H](C)[C@H](C)CC[C@]5(C)CC[C@]43C)[C@@]2(C)CC(C#N)[C@@H]1O (stereo not given in full) | > 50 | > 50 | – |
| CCCCOC(=O)[C@]1(C)[C@@H]2CC[C@]3(C)[C@H](C(=O)C=C4[C@@H]5[C@@H](C)[C@H](C)CC[C@]5(C)CC[C@]43C)[C@@]2(C)CC[C@H]1OC(C)=O | 40 | 30 | – |
| C[C@H]1[C@H](C)CC[C@]2(C)CC[C@]3(C)C(=CC(=O)[C@@H]4[C@@]5(C)CC(C(N)=O)[C@H](O)[C@](C)(C(=O)O)[C@@H]5CC[C@]43C)[C@H]12 (stereo not given in full) | > 50 | > 50 | – |
| CCCCOC(=O)[C@@]1(C)C(=O)CC[C@]2(C)[C@H]3C(=O)C=C4[C@@H]5[C@@H](C)[C@H](C)CC[C@]5(C)CC[C@@]4(C)[C@]3(C)CC[C@@H]12 | > 50 | > 50 | – |
| C[C@H]1[C@H](C)CC[C@]2(C)CC[C@]3(C)C(=CC[C@@H]4[C@@]5(C)CC[C@@H](O)[C@](C)(C(=O)O)[C@@H]5CC[C@]43C)[C@H]12 [BOSWELLIC ACID] | 35 | 24 | – |
| C[C@H]1[C@H](C)CC[C@]2(C)CC[C@]3(C)C(=CC[C@@H]4[C@@]5(C)CC(C(N)=O)[C@H](O)[C@](C)(N=C=O)[C@@H]5CC[C@]43C)[C@H]12 (stereo not given in full) | > 50 | > 50 | – |
| CCCCOC(=O)[C@@]1(C)C(=O)C(C#N)C[C@]2(C)[C@H]3CC=C4[C@@H]5[C@@H](C)[C@H](C)CC[C@]5(C)CC[C@@]4(C)[C@]3(C)CC[C@@H]12 (stereo not given in full) | 35 | 14 | – |
| CCCCOC(=O)[C@@]1(C)C(=O)/C(=C\O)C[C@]2(C)[C@H]3C(=O)C=C4[C@@H]5[C@@H](C)[C@H](C)CC[C@]5(C)CC[C@@]4(C)[C@]3(C)CC[C@@H]12 | > 50 | 5 | – |
| C[C@H]1[C@H](C)CC[C@]2(C)CC[C@]3(C)C(=CC(=O)[C@@H]4[C@@]5(C)CC[C@@H](O)[C@](C)(C(=O)O)[C@@H]5CC[C@]43C)[C@H]12 [11-KETO BOSWELLIC ACID] | 50 | 32 | – |
| C[C@H]1[C@H](C)CC[C@]2(C)CC[C@]3(C)C(=CC[C@@H]4[C@@]5(C)CC(C(N)=O)[C@H](O)[C@](C)(C(=O)O)[C@@H]5CC[C@]43C)[C@H]12 (stereo not given in full) | > 50 | > 50 | – |
| CCCCOC(=O)[C@]1(C)[C@@H]2CC[C@]3(C)[C@H](C(=O)C=C4[C@@H]5[C@@H](C)[C@H](C)CC[C@]5(C)CC[C@]43C)[C@@]2(C)CC(C#N)[C@@H]1O (stereo not given in full) | 30 | 14 | – |
| CCCCOC(=O)[C@@]1(C)C(=O)CC[C@]2(C)[C@H]3CC=C4[C@@H]5[C@@H](C)[C@H](C)CC[C@]5(C)CC[C@@]4(C)[C@]3(C)CC[C@@H]12 | > 50 | > 50 | – |
| CCCCOC(=O)[C@@]1(C)c2oncc2C[C@@]2(C)[C@H]1CC[C@]1(C)[C@@H]2CC=C2[C@@H]3[C@@H](C)[C@H](C)CC[C@]3(C)CC[C@]21C | 50 | 50 | – |
| CCCCOC(=O)[C@@]1(C)C(=O)/C(=C\O)C[C@]2(C)[C@H]3CC=C4[C@@H]5[C@@H](C)[C@H](C)CC[C@]5(C)CC[C@@]4(C)[C@]3(C)CC[C@@H]12 | 44 | 33 | – |
| CC(=O)O[C@@H]1CC[C@@]2(C)[C@@H](CC[C@]3(C)[C@@H]2C(=O)C=C2[C@@H]4[C@@H](C)[C@H](C)CC[C@]4(C)CC[C@]23C)[C@@]1(C)C(=O)O [AKBA] | 31 | 11 | – |
| C[C@H]1[C@H](C)CC[C@]2(C)CC[C@]3(C)C(=CC(=O)[C@@H]4[C@@]5(C)CC(C(N)=O)[C@H](O)[C@](C)(N)[C@@H]5CC[C@]43C)[C@H]12 (stereo not given in full) | > 50 | > 50 | – |
| C[C@H]1[C@H](C)CC[C@]2(C)CC[C@]3(C)C(=CC(=O)[C@@H]4[C@@]5(C)CC(C(N)=O)[C@H](O)[C@](C)(N=C=O)[C@@H]5CC[C@]43C)[C@H]12 (stereo not given in full) | 45 | 24 | – |
| CCCCOC(=O)[C@@]1(C)[C@H](O)CC[C@@]2(C)[C@H]1CC[C@]1(C)[C@@H]2C(=O)C=C2[C@@H]3[C@@H](C)[C@H](C)CC[C@]3(C)CC[C@]21C | 50 | 34 | – |
| C[C@H]1[C@H](C)CC[C@]2(C)CC[C@]3(C)C(=CC[C@@H]4[C@@]5(C)CC(C(N)=O)[C@H](O)[C@](C)(N)[C@@H]5CC[C@]43C)[C@H]12 (stereo not given in full) | > 50 | 37 | – |
| CCCCOC(=O)[C@@]1(C)c2oncc2C[C@@]2(C)[C@H]1CC[C@]1(C)[C@@H]2C(=O)C=C2[C@@H]3[C@@H](C)[C@H](C)CC[C@]3(C)CC[C@]21C | > 50 | 33 | – |
| CCCCOC(=O)[C@@]1(C)[C@H](O)CC[C@@]2(C)[C@H]1CC[C@]1(C)[C@@H]2CC=C2[C@@H]3[C@@H](C)[C@H](C)CC[C@]3(C)CC[C@]21C | > 50 | > 50 | – |
| CCCCOC(=O)[C@@]1(C)C(=O)C(C#N)=C[C@]2(C)[C@H]3C(=O)C=C4[C@@H]5[C@@H](C)[C@H](C)CC[C@]5(C)CC[C@@]4(C)[C@]3(C)CC[C@@H]12 | 3 | 0.67 | Activity [3]: 24%; Activity [4]: 3%; Activity [18]: Dose-dependent effect; Activity [5]: 96%; Activity [6]: 15%; Activity [8]: 26%; Activity [9]: Active; Activity [19]: Active; Activity [11]: Active; Activity [12]: 1%; Activity [13]: 1%; Activity [14]: 20%; Activity [17]: 2% |
| CC(=O)O[C@@H]1CC[C@@]2(C)[C@@H](CC[C@]3(C)[C@@H]2CC=C2[C@@H]4[C@@H](C)[C@H](C)CC[C@]4(C)CC[C@]23C)[C@@]1(C)C(=O)O | 22 | 10 | – |
| CCCCOC(=O)[C@@]1(C)C(=O)C(C#N)C[C@]2(C)[C@H]3C(=O)C=C4[C@@H]5[C@@H](C)[C@H](C)CC[C@]5(C)CC[C@@]4(C)[C@]3(C)CC[C@@H]12 (stereo not given in full) | 17 | 11 | – |
